Test results reported in ChEMBL document CHEMBL4311941, “Development of Multifunctional Histone Deacetylase 6 Degraders with Potent Antimyeloma Activity” (J Med Chem, 2019).
Calls of active or inactive are those of the source. No cut-off for these calls is given here.

Legend:
MM1.S [1] = assay: Antiproliferative activity against human MM1S cells assessed as reduction in cell viability at 1 uM measured after 72 hrs by resazurin dye based assay; assay type: functional
[2] = biological target: T1, Protein cereblon/Protein deacetylase HDAC6 (Homo sapiens, UniProt Q9UBN7+Q96SW2); assay: Protac activity at CRBN/HDAC6 in human MM1S cells assessed as HDAC6 degradation measured after 6 hrs by ELISA relative to control; assay type: cell-based
Procedure, shortened: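 In-cell ELISA: MM1S cells (5 × 10^4 per well) seeded overnight, treated 6 h (dosed as 5× medium; 0.1 nM–1 μM or 10/100 nM). Fixed in 8% formaldehyde/TBS, permeabilized with 0.1% Triton X, peroxidase quenched with 1% H2O2, blocked in 5% BSA. Anti-HDAC6 rabbit mAb (1:1000, 2 h) then HRP secondary; TMB read as OD450 − OD570. Background wells lacked primary antibody. Signal normalized to Janus Green and to DMSO wells, n = 3. DC50/Dmax from three-parameter fit.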

[3] = biological target: Protein cereblon/Histone deacetylase 4 (Homo sapiens) (UniProt P56524+Q96SW2); assay: Protac activity at CRBN/HDAC4 in human MM1S cells assessed as HDAC4 degradation measured after 6 hrs by Western blot analysis; assay type: cell-based
[4] = biological target: T1, Protein cereblon/Protein deacetylase HDAC6; assay: Protac activity at CRBN/HDAC6 in human A431 cells assessed as HDAC6 degradation up to 3 uM incubated for 12 hrs by Western blot analysis; assay type: cell-based
[5] = biological target: T1, Protein cereblon/Protein deacetylase HDAC6; assay: Protac activity at CRBN/HDAC6 in human A431 cells assessed as HDAC6 degradation up to 10 uM incubated for 6 hrs by Western blot analysis; assay type: cell-based
[6] = biological target: T1, Protein cereblon/Protein deacetylase HDAC6; assay: Protac activity at CRBN/HDAC6 in human MM1S cells assessed as HDAC6 degradation at 100 nM measured after 6 hrs in presence of HDAC6 inhibitor Next-A by Western blot analysis; assay type: cell-based
MM1.S [7] = assay: Induction of apoptosis in human MM1S cells assessed as cleavage of casapse3 measured after 48 hrs by Western blot analysis; assay type: functional, cell-based
[8] = biological target: Histone deacetylase (Homo sapiens) (UniProt Q13547+O15379+Q9UBN7+Q92769+Q9UQL6+Q8WUI4+Q9BY41+Q96DB2+P56524+Q9UKV0+Q969S8); settings: at 100 nM
MM1.S [9] = assay: Induction of apoptosis in human MM1S cells assessed as cleavage of PARP measured after 48 hrs by Western blot analysis; assay type: functional, cell-based
Histone deacetylase 7 = biological target: T2, Histone deacetylase 7 (Homo sapiens, UniProt Q8WUI4); assay: Inhibition of human N-terminal tagged human HDAC7 expressed in HEK293T/17 using Boc-[TFA-Lys]-AMC as substrate preincubated for 10 mins followed by substrate addition and measured after 60 mins by fluorescence assay
T2 sequence (Q8WUI4 whole entry): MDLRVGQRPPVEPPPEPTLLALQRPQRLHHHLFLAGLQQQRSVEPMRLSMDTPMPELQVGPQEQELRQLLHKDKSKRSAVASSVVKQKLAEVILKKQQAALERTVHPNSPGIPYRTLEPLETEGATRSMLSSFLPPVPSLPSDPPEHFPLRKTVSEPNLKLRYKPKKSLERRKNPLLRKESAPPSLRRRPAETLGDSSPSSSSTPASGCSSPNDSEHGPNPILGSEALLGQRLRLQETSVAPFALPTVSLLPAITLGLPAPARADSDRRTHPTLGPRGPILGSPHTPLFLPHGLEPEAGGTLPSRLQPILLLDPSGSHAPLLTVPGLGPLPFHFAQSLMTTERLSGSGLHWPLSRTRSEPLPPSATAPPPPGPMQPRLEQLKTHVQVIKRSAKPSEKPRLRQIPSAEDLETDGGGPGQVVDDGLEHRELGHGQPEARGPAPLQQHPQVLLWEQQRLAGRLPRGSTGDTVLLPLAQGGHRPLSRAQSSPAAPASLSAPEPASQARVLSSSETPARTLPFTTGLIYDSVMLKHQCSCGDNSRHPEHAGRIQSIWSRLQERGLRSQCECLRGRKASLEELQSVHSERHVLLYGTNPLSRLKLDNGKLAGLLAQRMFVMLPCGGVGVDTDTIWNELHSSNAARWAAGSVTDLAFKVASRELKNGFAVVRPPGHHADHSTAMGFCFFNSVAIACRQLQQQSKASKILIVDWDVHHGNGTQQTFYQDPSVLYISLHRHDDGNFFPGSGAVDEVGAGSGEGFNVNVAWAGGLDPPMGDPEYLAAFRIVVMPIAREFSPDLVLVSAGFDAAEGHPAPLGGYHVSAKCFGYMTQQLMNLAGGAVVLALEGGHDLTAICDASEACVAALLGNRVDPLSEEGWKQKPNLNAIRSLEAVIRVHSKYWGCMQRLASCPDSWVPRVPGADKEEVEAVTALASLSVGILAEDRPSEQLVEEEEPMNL

[10] = biological target: Protein cereblon/Zinc finger protein Aiolos (Homo sapiens) (UniProt Q96SW2+Q9UKT9); assay: Protac activity at CRBN/IKZF3 in human MM1S cells assessed as IKZF3 degradation at 100 nM measured after 6 hrs in presence of NAE inhibitor MLN 4924 by Western blot analysis; assay type: cell-based
Procedure, shortened: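 MM1S cells seeded at 1 × 10^6 per well overnight. Pretreated 1 h with pomalidomide, Next-A, MLN 4924 or DMSO, then given 100 nM degrader or DMSO for 6 h. Lysed in RIPA with protease inhibitors, 10−40 μg protein run on SDS-PAGE and transferred to PVDF. Blots probed for IKZF1/IKZF3, detected by ECL and quantified by densitometry.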

[11] = biological target: T3, Cereblon/Ikaros (Homo sapiens) (UniProt Q96SW2+Q13422); assay: Protac activity at CRBN/IKZF1 in human MM1S cells assessed as IKZF1 degradation at 100 nM measured after 4 hrs by Western blot analysis; assay type: cell-based
[12] = biological target: Protein cereblon/Histone deacetylase 1 (Homo sapiens) (UniProt Q13547+Q96SW2); assay: Protac activity at CRBN/HDAC1 in human MM1S cells assessed as HDAC1 degradation measured after 6 hrs by Western blot analysis; assay type: cell-based
[13] = biological target: T1, Protein cereblon/Protein deacetylase HDAC6; assay: Protac activity at CRBN/HDAC6 in human MM1S cells assessed as induction of alpha tubulin acetylation at 100 nM measured after 6 hrs in presence of proteasome inhibitor bortezomib by Western blot analysis; assay type: cell-based
[14] = biological target: T3, Cereblon/Ikaros (Homo sapiens); assay: Protac activity at CRBN/IKZF1 in human MM1S cells assessed as IKZF1 degradation at 100 nM measured after 6 hrs by Western blot analysis; assay type: cell-based
[15] = biological target: T1, Protein cereblon/Protein deacetylase HDAC6; assay: Protac activity at CRBN/HDAC6 in human MM1S cells assessed as induction of alpha tubulin acetylation measured after 6 hrs by Western blot analysis; assay type: cell-based
Histone deacetylase 5 = Histone deacetylase 5 (Homo sapiens, UniProt Q9UQL6); assay: Inhibition of human N-terminal tagged human HDAC5 expressed in HEK293T/17 using Boc-[TFA-Lys]-AMC as substrate preincubated for 10 mins followed by substrate addition and measured after 60 mins by fluorescence assay
[16] = biological target: T1, Protein cereblon/Protein deacetylase HDAC6; assay: Protac activity at CRBN/HDAC6 in human MM1S cells assessed as HDAC6 degradation at 100 nM measured after 6 hrs in presence of proteasome inhibitor MG132 by Western blot analysis; assay type: cell-based

T1 sequence (Q96SW2 whole entry, looked up): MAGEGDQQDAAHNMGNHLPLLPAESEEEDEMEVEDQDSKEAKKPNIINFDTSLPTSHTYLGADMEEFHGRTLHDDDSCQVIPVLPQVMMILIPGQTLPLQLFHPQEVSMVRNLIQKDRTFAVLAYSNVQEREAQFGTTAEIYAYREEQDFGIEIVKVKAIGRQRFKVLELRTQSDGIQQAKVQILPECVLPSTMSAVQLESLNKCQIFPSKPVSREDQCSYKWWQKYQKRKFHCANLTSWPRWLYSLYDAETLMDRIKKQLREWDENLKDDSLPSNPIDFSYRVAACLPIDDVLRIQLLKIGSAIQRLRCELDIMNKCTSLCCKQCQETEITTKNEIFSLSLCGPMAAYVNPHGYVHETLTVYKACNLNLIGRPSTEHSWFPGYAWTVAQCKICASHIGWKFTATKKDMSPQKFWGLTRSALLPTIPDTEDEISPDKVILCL
T1 sequence (Q9UBN7 whole entry, looked up): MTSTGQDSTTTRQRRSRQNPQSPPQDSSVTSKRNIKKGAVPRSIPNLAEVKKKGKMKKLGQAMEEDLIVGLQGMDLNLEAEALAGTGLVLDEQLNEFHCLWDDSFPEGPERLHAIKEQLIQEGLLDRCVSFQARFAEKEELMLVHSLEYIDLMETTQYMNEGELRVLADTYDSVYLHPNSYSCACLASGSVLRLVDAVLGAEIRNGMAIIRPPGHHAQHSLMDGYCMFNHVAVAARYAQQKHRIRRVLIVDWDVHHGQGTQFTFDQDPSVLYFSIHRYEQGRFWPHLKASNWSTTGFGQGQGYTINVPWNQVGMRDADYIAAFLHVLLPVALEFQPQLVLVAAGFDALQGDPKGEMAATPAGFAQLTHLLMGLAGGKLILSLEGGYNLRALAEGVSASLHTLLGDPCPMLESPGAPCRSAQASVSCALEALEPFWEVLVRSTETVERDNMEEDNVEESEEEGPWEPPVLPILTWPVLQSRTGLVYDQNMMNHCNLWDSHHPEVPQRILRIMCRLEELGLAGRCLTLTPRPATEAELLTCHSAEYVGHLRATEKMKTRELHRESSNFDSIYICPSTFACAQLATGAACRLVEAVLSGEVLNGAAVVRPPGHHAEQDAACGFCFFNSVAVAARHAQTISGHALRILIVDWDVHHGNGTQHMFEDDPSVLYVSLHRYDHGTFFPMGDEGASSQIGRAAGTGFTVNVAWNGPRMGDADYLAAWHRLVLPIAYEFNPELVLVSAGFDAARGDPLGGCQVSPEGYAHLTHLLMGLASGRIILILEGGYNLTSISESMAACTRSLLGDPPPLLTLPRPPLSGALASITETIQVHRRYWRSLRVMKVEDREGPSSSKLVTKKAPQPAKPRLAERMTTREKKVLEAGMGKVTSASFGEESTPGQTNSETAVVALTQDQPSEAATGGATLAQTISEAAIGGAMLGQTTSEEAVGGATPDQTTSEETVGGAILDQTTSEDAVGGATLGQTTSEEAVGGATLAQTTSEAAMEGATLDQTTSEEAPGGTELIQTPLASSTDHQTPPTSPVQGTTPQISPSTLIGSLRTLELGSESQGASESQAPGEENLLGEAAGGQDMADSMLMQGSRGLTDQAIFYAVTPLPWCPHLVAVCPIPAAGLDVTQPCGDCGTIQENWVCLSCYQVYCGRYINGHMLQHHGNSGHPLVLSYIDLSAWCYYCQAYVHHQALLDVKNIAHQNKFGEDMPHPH
Sequence of Protein cereblon/Zinc finger protein Aiolos (Homo sapiens) (Q96SW2 whole entry, looked up): as the sequence (Q96SW2 whole entry, looked up) above
Sequence of Protein cereblon/Zinc finger protein Aiolos (Homo sapiens) (Q9UKT9 whole entry, looked up): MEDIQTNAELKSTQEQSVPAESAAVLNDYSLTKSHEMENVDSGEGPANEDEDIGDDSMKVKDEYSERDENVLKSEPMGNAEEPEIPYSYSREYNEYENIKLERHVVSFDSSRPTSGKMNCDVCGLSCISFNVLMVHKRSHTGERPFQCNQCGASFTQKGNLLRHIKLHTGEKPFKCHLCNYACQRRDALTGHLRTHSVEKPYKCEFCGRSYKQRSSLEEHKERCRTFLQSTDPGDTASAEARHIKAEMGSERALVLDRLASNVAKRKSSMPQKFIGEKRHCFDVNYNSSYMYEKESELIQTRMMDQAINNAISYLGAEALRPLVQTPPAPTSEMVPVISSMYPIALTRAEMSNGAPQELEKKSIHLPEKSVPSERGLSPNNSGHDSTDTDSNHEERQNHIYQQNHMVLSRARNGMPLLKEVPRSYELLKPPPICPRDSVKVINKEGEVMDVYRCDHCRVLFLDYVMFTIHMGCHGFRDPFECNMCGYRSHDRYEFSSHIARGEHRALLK
Sequence of Histone deacetylase 5 (Q9UQL6 whole entry): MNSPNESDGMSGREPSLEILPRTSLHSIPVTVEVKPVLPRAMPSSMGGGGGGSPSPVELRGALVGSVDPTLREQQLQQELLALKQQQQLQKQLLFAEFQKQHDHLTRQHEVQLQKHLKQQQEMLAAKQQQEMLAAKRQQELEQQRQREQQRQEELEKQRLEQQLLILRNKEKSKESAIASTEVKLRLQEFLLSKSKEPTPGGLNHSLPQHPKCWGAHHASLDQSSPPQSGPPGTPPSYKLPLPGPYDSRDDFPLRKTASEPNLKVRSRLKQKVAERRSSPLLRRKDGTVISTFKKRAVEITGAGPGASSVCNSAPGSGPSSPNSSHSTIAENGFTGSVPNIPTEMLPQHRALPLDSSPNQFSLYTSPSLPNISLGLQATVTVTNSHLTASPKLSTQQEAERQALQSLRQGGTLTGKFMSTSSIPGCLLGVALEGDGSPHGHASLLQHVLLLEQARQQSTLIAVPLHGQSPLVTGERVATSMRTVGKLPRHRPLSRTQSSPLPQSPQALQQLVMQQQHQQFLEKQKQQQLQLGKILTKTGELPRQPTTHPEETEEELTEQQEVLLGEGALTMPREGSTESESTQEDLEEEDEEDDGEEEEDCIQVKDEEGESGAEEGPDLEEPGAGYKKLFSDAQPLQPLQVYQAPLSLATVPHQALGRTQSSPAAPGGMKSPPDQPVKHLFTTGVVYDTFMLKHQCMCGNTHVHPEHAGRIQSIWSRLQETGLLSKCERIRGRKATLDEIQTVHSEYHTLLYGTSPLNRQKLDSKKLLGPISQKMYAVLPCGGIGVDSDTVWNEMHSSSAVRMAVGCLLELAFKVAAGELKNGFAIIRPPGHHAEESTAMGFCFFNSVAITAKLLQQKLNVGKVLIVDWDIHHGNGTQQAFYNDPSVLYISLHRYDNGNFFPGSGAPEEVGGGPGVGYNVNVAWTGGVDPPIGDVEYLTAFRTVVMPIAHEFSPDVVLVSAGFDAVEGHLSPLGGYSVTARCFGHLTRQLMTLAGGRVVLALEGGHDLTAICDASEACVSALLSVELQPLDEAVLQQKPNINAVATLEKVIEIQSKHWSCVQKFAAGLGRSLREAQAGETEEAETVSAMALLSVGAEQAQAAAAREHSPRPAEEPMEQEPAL
Sequence of Protein cereblon/Histone deacetylase 4 (Homo sapiens) (P56524 whole entry, looked up): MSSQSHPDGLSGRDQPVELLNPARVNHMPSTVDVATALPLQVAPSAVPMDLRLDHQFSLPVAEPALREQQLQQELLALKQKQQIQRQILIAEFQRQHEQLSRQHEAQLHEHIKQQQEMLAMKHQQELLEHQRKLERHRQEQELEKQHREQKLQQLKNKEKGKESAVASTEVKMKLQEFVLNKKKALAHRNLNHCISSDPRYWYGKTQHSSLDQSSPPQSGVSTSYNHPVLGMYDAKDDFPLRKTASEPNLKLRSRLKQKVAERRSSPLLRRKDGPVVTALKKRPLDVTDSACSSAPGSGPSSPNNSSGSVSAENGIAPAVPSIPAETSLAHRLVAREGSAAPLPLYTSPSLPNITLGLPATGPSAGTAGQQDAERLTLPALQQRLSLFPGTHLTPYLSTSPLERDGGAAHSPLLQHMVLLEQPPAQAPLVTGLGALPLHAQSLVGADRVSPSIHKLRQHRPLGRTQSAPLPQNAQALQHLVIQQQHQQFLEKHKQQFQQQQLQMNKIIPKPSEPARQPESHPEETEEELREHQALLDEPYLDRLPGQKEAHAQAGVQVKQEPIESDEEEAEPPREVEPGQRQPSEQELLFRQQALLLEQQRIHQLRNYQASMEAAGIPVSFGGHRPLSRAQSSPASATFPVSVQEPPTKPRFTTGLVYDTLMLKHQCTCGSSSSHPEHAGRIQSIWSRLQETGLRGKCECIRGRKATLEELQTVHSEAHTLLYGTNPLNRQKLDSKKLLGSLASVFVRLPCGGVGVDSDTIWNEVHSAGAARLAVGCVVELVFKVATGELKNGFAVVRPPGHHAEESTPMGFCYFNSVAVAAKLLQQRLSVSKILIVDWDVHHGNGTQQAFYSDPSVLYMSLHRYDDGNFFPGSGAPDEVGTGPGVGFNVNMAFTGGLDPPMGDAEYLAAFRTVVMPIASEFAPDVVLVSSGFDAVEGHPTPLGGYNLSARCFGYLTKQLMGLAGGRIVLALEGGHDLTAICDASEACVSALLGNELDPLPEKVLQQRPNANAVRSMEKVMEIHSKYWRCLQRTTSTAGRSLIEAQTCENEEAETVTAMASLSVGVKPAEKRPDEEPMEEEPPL
Sequence of Protein cereblon/Histone deacetylase 4 (Homo sapiens) (Q96SW2 whole entry, looked up): as the sequence (Q96SW2 whole entry, looked up) above
Sequence of Protein cereblon/Histone deacetylase 1 (Homo sapiens) (Q13547 whole entry, looked up): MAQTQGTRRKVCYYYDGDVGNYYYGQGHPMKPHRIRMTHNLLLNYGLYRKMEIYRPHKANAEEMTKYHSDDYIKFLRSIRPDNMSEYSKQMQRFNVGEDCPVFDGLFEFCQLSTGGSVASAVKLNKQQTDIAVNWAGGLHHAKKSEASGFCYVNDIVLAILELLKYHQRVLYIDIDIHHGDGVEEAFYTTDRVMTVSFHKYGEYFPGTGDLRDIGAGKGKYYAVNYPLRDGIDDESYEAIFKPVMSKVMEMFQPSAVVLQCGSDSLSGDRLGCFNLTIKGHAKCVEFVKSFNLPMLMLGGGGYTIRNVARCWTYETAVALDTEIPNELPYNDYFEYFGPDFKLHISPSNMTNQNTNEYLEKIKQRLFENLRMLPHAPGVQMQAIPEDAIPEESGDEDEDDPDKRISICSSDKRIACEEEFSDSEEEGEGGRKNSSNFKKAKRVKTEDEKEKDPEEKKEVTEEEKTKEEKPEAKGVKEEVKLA
Sequence of Protein cereblon/Histone deacetylase 1 (Homo sapiens) (Q96SW2 whole entry, looked up): as the sequence (Q96SW2 whole entry, looked up) above

Q: For CCCCN(Cc1ccc(C(=O)NO)cc1)C(=O)Nc1ccc(OCCCCCn2cc(CNc3cccc4c3C(=O)N(C3CCC(=O)NC3=O)C4=O)nn2)cc1 (stereo not drawn), which Activity (MM1.S [1]) is on record?
A: The Activity was “Active”.

Q: And the %max [2]?
A: The %max was 86.3%.

Q: What about the Activity [3] of the same compound?
A: Its Activity is “inactive”.

Q: What about the Activity [4] of the same compound?
A: The Activity was “Active”.

Q: And the Activity [5]?
A: The Activity was “Active”.

Q: What about the Activity [6] of the same compound?
A: The Activity was “inactive”.

Q: What about the Activity (MM1.S [7]) of the same compound?
A: Its Activity is “Dose-dependent effect”.

Q: What about the inhibition [8] of the same compound?
A: The inhibition was “inactive”.

Q: And the Activity (MM1.S [9])?
A: Its Activity is “Dose-dependent effect”.

Q: And the IC50 (Histone deacetylase 7)?
A: Its IC50 is 0.3 to 30 µM.

Q: And the Activity [10]?
A: The Activity was “inactive”.

Q: What about the Activity [11] of the same compound?
A: The Activity was “Active”.

Q: And the Activity [12]?
A: Its Activity is “inactive”.

Q: And the Activity [13]?
A: Its Activity is “inactive”.

Q: And the Activity [14]?
A: The Activity was “Active”.

Q: What about the Activity [15] of the same compound?
A: Its Activity is “Dose-dependent effect”.

Q: And the IC50 (Histone deacetylase 5)?
A: The IC50 was 0.3 to 30 µM.

Q: What about the Activity [16] of the same compound?
A: Its Activity is “inactive”.
